≈ marks a conversion by molar mass, not a printed value.
Columns and labels:
[1] = system: Cryptococcus gattii species complex; experiment: Antifungal activity against Cryptococcus gattii L28/02 after 48 to 72 hrs by broth microdilution method; assay type: functional, Cryptococcus bacillisporus
Outline: (§1)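 CLSI M27-A3 broth microdilution in RPMI with L-glutamine, buffered to pH 7.0 with 0.165 M MOPS. Colonies grown twice on SDA, 48 h at 35°C. Inoculum set to 70% transmittance at 530 nm, then diluted to 1-5 x10^3 cells/mL. Test agents dissolved in DMSO, serially diluted, tested at 0.1 to 62.5 µM. Plates held at 35°C for 48-72 h. MIC is the lowest concentration giving an optically clear well, read visually against drug-free growth controls.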

[2] = system: Cryptococcus bacillisporus; experiment: Antifungal activity against Cryptococcus gattii ATCC 32608 after 48 to 72 hrs by broth microdilution method; assay type: functional; outline: as §1
[3] = system: Cryptococcus gattii species complex; experiment: Antifungal activity against Cryptococcus gattii L27/01 after 48 to 72 hrs by broth microdilution method; assay type: functional, Cryptococcus bacillisporus; outline: as §1
Cryptococcus neoformans [4] = experiment: Antifungal activity against Cryptococcus neoformans 96806 after 48 to 72 hrs by broth microdilution method; assay type: functional
Outline: (§2)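 CLSI M27-A3 broth microdilution. Isolates subcultured twice on SDA, 48 h at 35°C. Saline suspension adjusted to 70% transmittance at 530 nm, then diluted to 1-5 x10^3 cells/mL in RPMI with L-glutamine, 0.165 M MOPS, pH 7.0. Compounds in DMSO, tested at […]. 35°C for 48-72 h. MIC read visually as the lowest concentration giving an optically clear well.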

[5] = system: Cryptococcus gattii species complex; experiment: Antifungal activity against Cryptococcus gattii L24/01 after 48 to 72 hrs by broth microdilution method; assay type: functional, Cryptococcus bacillisporus; outline: as §1
Cryptococcus neoformans [6] = experiment: Antifungal activity against Cryptococcus neoformans 27JF after 48 to 72 hrs by broth microdilution method; assay type: functional; outline: as §2
Cryptococcus neoformans [7] = experiment: Antifungal activity against Cryptococcus neoformans 28JF after 48 to 72 hrs by broth microdilution method; assay type: functional; outline: as §2
Cryptococcus neoformans [8] = experiment: Antifungal activity against Cryptococcus neoformans CN31 after 48 to 72 hrs by broth microdilution method; assay type: functional; outline: as §2
[9] = system: Cryptococcus gattii species complex; experiment: Antifungal activity against Cryptococcus gattii ICB181 after 48 to 72 hrs by broth microdilution method; assay type: functional, Cryptococcus bacillisporus; outline: as §1
Cryptococcus neoformans [10] = experiment: Antifungal activity against Cryptococcus neoformans ATCC 24067 after 48 to 72 hrs by broth microdilution method; assay type: functional; outline: as §2
[11] = Selectivity index, ratio of IC50 for C57BL/6 mouse peritoneal macrophages to MIC for Cryptococcus neoformans ATCC 24067
Outline: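 SI = IC50/MIC. Thioglycollate-elicited peritoneal macrophages from C57BL/6 mice are seeded at 1 x 10^5/well. They are exposed for 48 h at 37°C to eight concentrations from 100 to 0.0128 µM. Viability read by MTT versus 0.5% DMSO control, triplicate in two experiments.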

[12] = Selectivity index, ratio of IC50 for African green monkey Vero cells to MIC for Cryptococcus neoformans ATCC 24067; assay type: toxicity, cell-based
[13] = system: Cryptococcus gattii species complex; experiment: Ratio of compound MIC for Cryptococcus gattii ICB181 in presence of amphotericin B to compound MIC for Cryptococcus gattii ICB181 in absence of amphotericin B by checkerboard microtiter test; assay type: functional, Cryptococcus bacillisporus
Outline: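 Checkerboard microdilution: eight two-fold dilutions of test compound (0.11 to 15.6 µM) crossed with amphotericin B (0.025 to 3.9 µM, in DMSO) or fluconazole (0.48 to 62.5 µM, in water). Inoculum per CLSI M27-A3 in RPMI-MOPS pH 7.0, 1-5 x10^3 cells/mL. Growth 48 to 72 h. Effective MIC is the combination concentration giving complete inhibition. FICs derived from MICs in combination versus alone.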

[14] = Cytotoxicity against C57BL/6 mouse peritoneal macrophages assessed as cell viability measured after 48 hrs by MTT assay; assay type: cell-based; conditions: C57BL/6, Peritoneal macrophage cell
Outline: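 Thioglycollate-elicited peritoneal macrophages from male C57BL/6 mice, 6–8 weeks old, in RPMI with 10% FBS. Seeded 1 x 10^5 cells/well, pre-incubated 24 h at 37°C. Exposed 48 h at 37°C, 5% CO2, to eight nonserial dilutions from 100 to 0.0128 µM, with 0.5% DMSO control. MTT read-out, % inhibition versus DMSO control. IC50 reported as median with 95% CI. Triplicate, two independent experiments.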

Cryptococcus neoformans [15] = experiment: Antifungal activity against Cryptococcus neoformans LMM820 after 48 to 72 hrs by broth microdilution method; assay type: functional; outline: as §2
[16] = system: Cryptococcus gattii species complex; experiment: Antifungal activity against Cryptococcus gattii LMM818 after 48 to 72 hrs by broth microdilution method; assay type: functional, Cryptococcus bacillisporus; outline: as §1
Vero = experiment: Cytotoxicity against African green monkey Vero cells assessed as cell viability measured after 48 hrs by MTT assay; assay type: cell-based; conditions: Chlorocebus sabaeus
Outline: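 VERO cells in D-MEM with 5% FBS, used up to 20 passages. Seeded 1 x 10^4 cells/well, pre-incubated 24 h at 37°C. Exposed 48 h at 37°C, 5% CO2, to eight nonserial dilutions from 100 to 0.0128 µM, with 0.5% DMSO control. MTT reduction read-out, corrected for background and blank. IC50 reported as median with 95% CI. Triplicate, two independent experiments.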

[17] = system: Cryptococcus gattii species complex; experiment: Antifungal activity against Cryptococcus gattii 135L/03 after 48 to 72 hrs by broth microdilution method; assay type: functional, Cryptococcus bacillisporus; outline: as §1
[18] = system: Cryptococcus gattii species complex; experiment: Antifungal activity against Cryptococcus gattii 23/10993 after 48 to 72 hrs by broth microdilution method; assay type: functional, Cryptococcus bacillisporus; outline: as §1
Cryptococcus neoformans [19] = experiment: Antifungal activity against Cryptococcus neoformans F10 after 48 to 72 hrs by broth microdilution method; assay type: functional; outline: as §2
[20] = system: Cryptococcus gattii species complex; experiment: Antifungal activity against Cryptococcus gattii 196L/03 after 48 to 72 hrs by broth microdilution method; assay type: functional, Cryptococcus bacillisporus; outline: as §1
Cryptococcus neoformans [21] = experiment: Antifungal activity against Cryptococcus neoformans ATCC 62066 after 48 to 72 hrs by broth microdilution method; assay type: functional
Cryptococcus neoformans [22] = experiment: Antifungal activity against Cryptococcus neoformans 5396 after 48 to 72 hrs by broth microdilution method; assay type: functional; outline: as §2
Cryptococcus neoformans [23] = experiment: Antifungal activity against Cryptococcus neoformans VM-MCMMPI after 48 to 72 hrs by broth microdilution method; assay type: functional; outline: as §2
Cryptococcus neoformans [24] = experiment: Antifungal activity against Cryptococcus neoformans ATCC 28957 after 48 to 72 hrs by broth microdilution method; assay type: functional; outline: as §2
[25] = system: Cryptococcus gattii species complex; experiment: Antifungal activity against Cryptococcus gattii 547/OTTI-97-PI-10 after 48 to 72 hrs by broth microdilution method; assay type: functional, Cryptococcus bacillisporus; outline: as §1
[26] = system: Cryptococcus gattii species complex; experiment: Antifungal activity against Cryptococcus gattii 1913ER after 48 to 72 hrs by broth microdilution method; assay type: functional, Cryptococcus bacillisporus; outline: as §1
Cryptococcus neoformans [27] = experiment: Antifungal activity against Cryptococcus neoformans WP after 48 to 72 hrs by broth microdilution method; assay type: functional; outline: as §2

MIC [1]: 1.4 µM (≈ 0.408 µg/mL)
MIC [2]: 1.4 µM (≈ 0.408 µg/mL)
MIC [3]: 0.8 µM (≈ 0.233 µg/mL)
MIC (Cryptococcus neoformans [4]): 0.9 µM (≈ 0.262 µg/mL)
MIC [5]: 1.4 µM (≈ 0.408 µg/mL)
MIC (Cryptococcus neoformans [6]): 1.2 µM (≈ 0.35 µg/mL)
MIC (Cryptococcus neoformans [7]): 0.6 µM (≈ 0.175 µg/mL)
MIC (Cryptococcus neoformans [8]): 0.5 µM (≈ 0.146 µg/mL)
MIC [9]: 0.7 µM (≈ 0.204 µg/mL)
MIC (Cryptococcus neoformans [10]): 0.45 µM (≈ 0.131 µg/mL)
MIC (Cryptococcus neoformans [15]): 0.5 µM (≈ 0.146 µg/mL)
MIC [16]: 1.4 µM (≈ 0.408 µg/mL)
MIC [17]: 0.9 µM (≈ 0.262 µg/mL)
MIC [18]: 1.4 µM (≈ 0.408 µg/mL)
MIC (Cryptococcus neoformans [19]): 0.7 µM (≈ 0.204 µg/mL)
MIC [20]: 1.4 µM (≈ 0.408 µg/mL)
MIC (Cryptococcus neoformans [21]): 0.6 µM (≈ 0.175 µg/mL)
MIC (Cryptococcus neoformans [22]): 0.5 µM (≈ 0.146 µg/mL)
MIC (Cryptococcus neoformans [23]): 0.5 µM (≈ 0.146 µg/mL)
MIC (Cryptococcus neoformans [24]): 0.6 µM (≈ 0.175 µg/mL)
MIC [25]: 1.7 µM (≈ 0.495 µg/mL)
MIC [26]: 0.9 µM (≈ 0.262 µg/mL)
MIC (Cryptococcus neoformans [27]): 0.9 µM (≈ 0.262 µg/mL)
Structure (SMILES): COc1ccc(-c2csc(N/N=C(\C)CCO)n2)cc1
MFC [1]: 3.9 µM (≈ 1.14 µg/mL)
MFC [2]: 3.9 µM (≈ 1.14 µg/mL)
MFC [3]: 1.9 µM (≈ 0.554 µg/mL)
MFC (Cryptococcus neoformans [4]): 3.9 µM (≈ 1.14 µg/mL)
MFC [5]: 3.9 µM (≈ 1.14 µg/mL)
MFC (Cryptococcus neoformans [6]): 7.8 µM (≈ 2.27 µg/mL)
MFC (Cryptococcus neoformans [7]): 3.9 µM (≈ 1.14 µg/mL)
MFC (Cryptococcus neoformans [8]): 7.8 µM (≈ 2.27 µg/mL)
MFC [9]: 1.9 µM (≈ 0.554 µg/mL)
Ratio [11]: 222
selectivity ratio [12]: 111
fractional inhibitory concentration index (FICI) [13]: 9.55
IC50 [14]: > 100 µM
MFC (Cryptococcus neoformans [15]): 3.9 µM (≈ 1.14 µg/mL)
MFC [16]: 3.9 µM (≈ 1.14 µg/mL)
IC50 (Vero): > 100 µM
MFC [17]: 3.9 µM (≈ 1.14 µg/mL)
MFC [18]: 3.9 µM (≈ 1.14 µg/mL)
MFC (Cryptococcus neoformans [19]): 3.9 µM (≈ 1.14 µg/mL)
MFC [20]: 3.9 µM (≈ 1.14 µg/mL)
MFC (Cryptococcus neoformans [21]): 15.6 µM (≈ 4.55 µg/mL)
MFC (Cryptococcus neoformans [22]): 3.9 µM (≈ 1.14 µg/mL)
MFC (Cryptococcus neoformans [23]): 3.9 µM (≈ 1.14 µg/mL)
MFC (Cryptococcus neoformans [24]): 3.9 µM (≈ 1.14 µg/mL)
MFC [25]: 3.9 µM (≈ 1.14 µg/mL)
MFC [26]: 1.9 µM (≈ 0.554 µg/mL)
MFC (Cryptococcus neoformans [27]): 3.9 µM (≈ 1.14 µg/mL)

Reference: ChEMBL document CHEMBL3616437, “Thiazole compounds with activity against Cryptococcus gattii and Cryptococcus neoformans in vitro” (Eur J Med Chem, 2015)
